The source made the active and inactive calls. The rule behind the calls is not given here.
Legend:
[1] = target: T1, Human immunodeficiency virus type 1 integrase (Human immunodeficiency virus 1, UniProt Q7ZJM1); experiment: Binding affinity to HIV1 integrase by fluorescence anisotrophy
Procedure, shortened: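 Fluorescein-labelled peptide (final 0.05 to 0.1 µM) in 20 mM Tris pH 7.4 at 10 °C; 100 µM IN (taken as monomer) titrated in 20 steps of 10 µl at 15-min intervals. Anisotropy read at ex 480/em 530 nm after each addition; data fitted to Hill equation for Ka (Kd = 1/Ka).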

[2] = system: Human immunodeficiency virus 1; experiment: Inhibition of HIV1 delta env/VSV-G replication in human sup T1 T-lymphoid […] cells assessed as inhibition of total viral DNA at 12.5 uM after 2 hrs by RT-PCR; assay type: functional, organism-based
Procedure, shortened: (§1)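 Sup T1 cells pretreated 2 h with 12.5 µM peptide or 2 µM azidothymidine, then infected with HIV-1 Δenv/VSV-G at m.o.i. 2 for 6 h. Gag and Nef DNA amplified by PCR from 10 ng total cell DNA, 29 cycles.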

[3] = target: Human immunodeficiency virus type 1 integrase (Human immunodeficiency virus 1) (UniProt Q7ZJM1); experiment: Inhibition of recombinant HIV1 integrase strand transfer activity
Sequence of Human immunodeficiency virus type 1 integrase (Human immunodeficiency virus 1) (Q7ZJM1 as listed by the source): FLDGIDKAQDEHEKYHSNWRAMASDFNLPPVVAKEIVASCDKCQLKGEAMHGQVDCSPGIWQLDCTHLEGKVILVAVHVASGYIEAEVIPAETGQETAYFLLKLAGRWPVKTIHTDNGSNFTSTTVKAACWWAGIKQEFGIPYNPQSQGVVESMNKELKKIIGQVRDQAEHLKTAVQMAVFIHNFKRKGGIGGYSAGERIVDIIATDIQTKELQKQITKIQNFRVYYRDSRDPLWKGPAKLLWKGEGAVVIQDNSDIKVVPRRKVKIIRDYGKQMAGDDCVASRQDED
Procedure, shortened: (§2)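 IN (0.8 µM) incubated with peptides; 3'-end processing or strand-transfer activity followed on labelled gel-purified oligonucleotide substrates by gel size shift or specific cleavage.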

[4] = system: Human immunodeficiency virus 1; experiment: Inhibition of HIV1 delta env/VSV-G replication in human sup T1 T-lymphoid […] cells assessed as inhibition of viral DNA integration by RT-PCR; assay type: functional, organism-based
Procedure, shortened: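 Sup T1 cells pretreated 2 h with peptide, infected with HIV-1 Δenv/VSV-G at m.o.i. 2 for 24 h. Integrated DNA quantified by two-round Alu-LTR PCR (12 cycles, then 50 real-time cycles) against an HXB2 plasmid standard curve (5 ng to 0.25 fg), quadruplicate samples.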

[5] = target: Human immunodeficiency virus type 1 integrase (Human immunodeficiency virus 1) (UniProt Q7ZJM1); experiment: Inhibition of recombinant HIV1 integrase 3'-end processing activity; procedure, shortened: as §2
[6] = target: Human immunodeficiency virus type 1 integrase (Human immunodeficiency virus 1) (UniProt Q7ZJM1); experiment: (§3) Inhibition of HIV1 integrase by quantitative ELISA
Procedure, shortened: (§4)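 Overall integration reaction: 390 nM IN preincubated 10 min with peptide, then 1 µM biotin/digoxigenin-labelled duplex oligonucleotide in 20 mM Hepes pH 7.5, 10 mM MgCl2, 10 mM DTT, 10% Me2SO, 5% PEG-8000, 0.1 mg/ml BSA for 1 h at 37 °C. Stopped with EDTA/NaCl/salmon sperm DNA buffer; product read by immunoassay on avidin-coated plates.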

[7] = system: Human immunodeficiency virus 1; experiment: Inhibition of HIV1 replication in human T-lymphoid H9 cells assessed as decrease in viral p24 level; assay type: functional, organism-based
Procedure, shortened: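 H9 cells pretreated 2 h with peptide, infected with wild-type HIV-1 (HXB2, from transfected HEK293T) at m.o.i. 0.1 for 1 h at 37 °C, washed, cultured 10 days; p24 measured by capture immunoassay.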

[8] = target: Human immunodeficiency virus type 1 integrase (Human immunodeficiency virus 1) (UniProt Q7ZJM1); experiment: Inhibition of HIV1 integrase by qualitative integration assay system; procedure, shortened: as §2
[9] = system: Human immunodeficiency virus 1; experiment: Inhibition of HIV1 replication in human TZM-bl cells assessed as beta-galactosidase activity at 2.5 uM; assay type: functional
Procedure, shortened: (§5)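 TZM-bl cells carrying TAR-driven β-galactosidase, incubated with peptides, then infected with HIV-1 in 20 µg/ml DEAE-dextran. Cells fixed 2 days post-infection, stained with X-gal, and blue cells counted by light microscopy.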

[10] = system: Human immunodeficiency virus 1; experiment: Inhibition of HIV1 delta env/VSV-G replication in human sup T1 T-lymphoid […] cells assessed as inhibition of total viral DNA at 2 uM after 2 hrs by RT-PCR; assay type: functional, organism-based; procedure, shortened: as §1
[11] = target: T1, Human immunodeficiency virus type 1 integrase; experiment: as §3; procedure, shortened: as §4
[12] = system: Human immunodeficiency virus 1; experiment: Inhibition of HIV1 replication in human TZM-bl cells assessed as beta-galactosidase activity; assay type: functional, organism-based; procedure, shortened: as §5

T1 sequence (Q7ZJM1 whole entry): as the sequence (Q7ZJM1 as listed by the source) above

CC[C@H](C)[C@H](NC(=O)[C@H](CC(C)C)NC(=O)[C@H](CCCNC(=N)N)NC(=O)[C@@H](NC(=O)[C@@H](NC(=O)[C@H](CCCCN)NC(=O)[C@H](CC(C)C)NC(=O)[C@H](CC(C)C)NC(=O)[C@H](CCC(=O)O)NC(=O)[C@H](CCC(=O)O)NC(=O)[C@H](CC(=O)O)NC(=O)[C@H](CO)NC(=O)[C@H](CC(=O)O)NC(=O)CNC(=O)[C@H](CO)NC(=O)[C@H](CCCNC(=N)N)NC(=O)CNC(=O)[C@H](C)NC(=O)[C@@H](N)CCSC)[C@@H](C)O)C(C)C)C(=O)N[C@@H](CCCCN)C(=O)N[C@@H](Cc1ccccc1)C(=O)N[C@@H](CC(C)C)C(=O)N[C@@H](Cc1ccc(O)cc1)C(=O)N[C@@H](CCC(N)=O)C(=O)N[C@@H](CO)C(=O)N[C@@H](CC(N)=O)C(=O)N1CCC[C@H]1C(=O)N1CCC[C@H]1C(=O)N1CCC[C@H]1C(=O)N[C@@H](CO)C(=O)O
Kd [1]: 6.5 µM
Activity [2]: inactive

CC[C@H](C)[C@H](NC(=O)[C@H](CC(C)C)NC(=O)[C@H](CCCNC(=N)N)NC(=O)[C@@H](NC(=O)[C@@H](NC(=O)[C@H](CCCCN)NC(=O)[C@@H](N)CC(C)C)[C@H](C)O)C(C)C)C(=O)N[C@@H](CCCCN)C(=O)N[C@@H](Cc1ccccc1)C(=O)N[C@@H](CC(C)C)C(=O)N[C@@H](Cc1ccc(O)cc1)C(=O)N[C@@H](CCC(N)=O)C(=O)N[C@@H](CO)C(=O)N[C@@H](CC(N)=O)C(=O)N1CCC[C@H]1C(=O)O
Activity [3]: Active
Activity [4]: Active
Activity [5]: Active

CC[C@H](C)[C@H](NC(=O)[C@H](CO)NC(=O)[C@H](Cc1c[nH]c2ccccc12)NC(=O)[C@@H](NC(=O)[C@H](CCCNC(=N)N)NC(=O)CNC(=O)[C@H](CO)NC(=O)[C@@H]1CCCN1C(=O)[C@H](CO)NC(=O)[C@@H](NC(=O)[C@H](CCCNC(=N)N)NC(=O)[C@H](Cc1ccc(O)cc1)NC(=O)[C@H](CC(C)C)NC(=O)CNC(=O)[C@@H](N)CC(C)C)[C@H](C)O)[C@@H](C)CC)C(=O)O
Activity [6]: Active
Activity [7]: inactive
Activity [8]: inactive
Activity [9]: inactive

CSCC[C@H](N)C(=O)N[C@@H](C)C(=O)NCC(=O)N[C@@H](CCCNC(=N)N)C(=O)N[C@@H](CO)C(=O)NCC(=O)N[C@@H](CC(=O)O)C(=O)N[C@@H](CO)C(=O)N[C@@H](CC(=O)O)C(=O)N[C@@H](CCC(=O)O)C(=O)N[C@@H](CCC(=O)O)C(=O)N[C@@H](CC(C)C)C(=O)N[C@@H](CC(C)C)C(=O)N[C@@H](CCCCN)C(=O)N[C@H](C(=O)O)[C@@H](C)O
Activity [3]: inactive
Activity [5]: inactive

Cc1cn([C@H]2C[C@H](N=[N+]=[N-])[C@@H](CO)O2)c(=O)[nH]c1=O
Activity [10]: Active

H-DEELLKTVRLIKFLY-OH
Activity [3]: Active
Activity [5]: Active

H-FRKLIYLTKVL-OH
Activity [6]: Active
Activity [7]: inactive
Activity [8]: inactive
Activity [9]: inactive

H-FVSTHFSVPASPWLLLIDIV-OH
Kd [1]: 7.5 µM

H-GWILSTYLGRPAEPV-OH
Activity [3]: inactive

H-LKTVRLIKFLY-OH [LKTVRLIKFLY]
IC50 [11]: 25 µM
Activity [7]: Active
Activity [12]: Dose-dependent effect
Kd [1]: 2.8 µM
inhibition at 2.5 µM ([9]; Human immunodeficiency virus 1, TZM-bl): 70%
Activity [2]: inactive
Activity [3]: Active
Activity [5]: Active

H-QRQIRSISGWILSTY-OH
Activity [3]: Active
Activity [5]: Active

H-QRQIRSISGWILSTYLGRPAEPVPLQ-OH
Kd [1]: 11.2 µM

H-RLIKFLYQSNPPPSP-OH
Activity [3]: inactive
Activity [5]: inactive

H-RSISGWILSTYLGRP-OH
IC50 [11]: 25 µM
Activity [7]: Active
Activity [12]: Dose-dependent effect
Kd [1]: 6.9 µM
Activity [9]: Active
Activity [2]: inactive
Activity [3]: Active
Activity [4]: Active
Activity [5]: Active

H-SGDSDEELLKTVRLI-OH
Activity [3]: inactive
Activity [5]: Active

H-STYLGRPAEPVPLQL-OH
Activity [3]: inactive
Activity [5]: inactive

H-WRERQRQIRSISGWI-OH
Activity [3]: inactive
Activity [5]: inactive
